Assay results published in ChEMBL document CHEMBL1153766, “Regioselective reaction: synthesis and pharmacological study of Mannich bases containing ibuprofen moiety” (2009).
Active and inactive are the calls of the source. The calls are words filed in the database; no cut-off is given here.

What was measured:
[1] = tested on: Rattus norvegicus; test: Antiinflammatory activity against Wistar albino rat assessed as inhibition of carrageenan-induced paw edema at 20 mg/kg, po administered 30 mins prior to carrageenan challenge measured after 1.5 hrs; format: functional
Outline: (§1)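 Carrageenan paw oedema in Wistar albino rats (Winter method). Compounds given orally at 20 mg/kg as a suspension in 1% carboxymethyl cellulose, 30 min before 0.1 mL of 1% w/v carrageenan injected into the plantar region of the paw. Paw volume measured by plethysmography at 30, 60, 90, 120, 150 and 180 min. Inhibition calculated relative to vehicle controls. Mean ± SEM.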

[2] = tested on: Mus musculus; test: Analgesic activity against Swiss albino mouse assessed as increase in paw licking or jump response at 10 mg/kg, po after 1.5 hrs by hot plate method; format: functional
Outline: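 Hot-plate test in Swiss albino mice, 6 per group. Compounds given orally by gavage as a suspension in 1% carboxymethyl cellulose, 10 mg/kg. Animals placed on a plate held at 55 ± 1 °C, with paw licking or jumping as the end point. Reaction time recorded at 30, 60 and 90 min after dosing. Percentage increase in reaction time calculated using the maximum tolerated reaction time. Mean ± SEM.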

[3] = tested on: Staphylococcus aureus; test: Antimicrobial activity against Staphylococcus aureus at 1000 ug after 24 to 48 hrs by well diffusion method; format: functional, organism-based
Outline: (§2)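 Agar well diffusion against Staphylococcus aureus, Escherichia coli and Aspergillus. Compounds dissolved in DMF (10 mg in 10 mL), and the solution placed into wells cut with a borer. Plates incubated at 37 °C for 24–48 h, then inspected.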

[4] = tested on: Rattus norvegicus; test: Antiinflammatory activity against Wistar albino rat assessed as inhibition of carrageenan-induced paw edema at 20 mg/kg, po administered 30 mins prior to carrageenan challenge measured after 3 hrs; format: functional; outline: as §1
[5] = tested on: Rattus norvegicus; test: Antiinflammatory activity against Wistar albino rat assessed as inhibition of carrageenan-induced paw edema at 20 mg/kg, po administered 30 mins prior to carrageenan challenge measured after 0.5 hrs; format: functional; outline: as §1
[6] = tested on: Rattus norvegicus; test: Antiinflammatory activity against Wistar albino rat assessed as inhibition of carrageenan-induced paw edema at 20 mg/kg, po administered 30 mins prior to carrageenan challenge measured after 2.5 hrs; format: functional; outline: as §1
[7] = tested on: Rattus norvegicus; test: Antiinflammatory activity against Wistar albino rat assessed as inhibition of carrageenan-induced paw edema at 20 mg/kg, po administered 30 mins prior to carrageenan challenge measured after 2 hrs; format: functional; outline: as §1
[8] = tested on: Rattus norvegicus; test: Antiinflammatory activity against Wistar albino rat assessed as inhibition of carrageenan-induced paw edema at 20 mg/kg, po administered 30 mins prior to carrageenan challenge measured after 1 hrs; format: functional; outline: as §1
[9] = tested on: Escherichia coli; test: Antimicrobial activity against Escherichia coli at 1000 ug after 24 to 48 hrs by well diffusion method; format: functional, organism-based; outline: as §2
[10] = tested on: Aspergillus; test: Antimicrobial activity against Aspergillus at 1000 ug after 24 to 48 hrs by well diffusion method; format: functional, organism-based; outline: as §2

In the case of `CC(C)Cc1ccc(C(C)c2nn(CN3CCOCC3)c(=S)n2/N=C/c2ccc([N+](=O)[O-])cc2)cc1` (centres undefined), the inhibition in vivo at 20 mg/kg [1] is reported as 65%, the Activity [2] is reported as 79.6% and the Activity [3] is reported as “inactive”. For the same compound, the inhibition in vivo at 20 mg/kg [4] was 73%, the inhibition in vivo at 20 mg/kg [5] was 12% and the inhibition in vivo at 20 mg/kg [6] was 71%. For the same compound, the inhibition in vivo at 20 mg/kg [7] was 54%, the inhibition in vivo at 20 mg/kg [8] was 52% and the Activity [9] was “inactive”. For the same compound, the Activity [10] was “inactive”.

`Cc1ccc(/C=N/n2c(C(C)c3ccc(CC(C)C)cc3)nn(CN3CCOCC3)c2=S)cc1` (centres undefined) was tested, and the inhibition in vivo at 20 mg/kg [1] was 64%, the Activity [2] was 64.32% and the Activity [3] was “inactive”. The inhibition in vivo at 20 mg/kg [4] was 68%, the inhibition in vivo at 20 mg/kg [5] was 0% and the inhibition in vivo at 20 mg/kg [6] was 67%. For the same compound, the inhibition in vivo at 20 mg/kg [7] was 60%, the inhibition in vivo at 20 mg/kg [8] was 23% and the Activity [9] was “inactive”. For the same compound, the Activity [10] was “inactive”.

For `CC(C)Cc1ccc(C(C)c2nnc(S)n2/N=C/c2ccc(Cl)cc2)cc1` (centres undefined), the inhibition in vivo at 20 mg/kg [1] was 52%, the Activity [3] was “inactive” and the inhibition in vivo at 20 mg/kg [4] was 64%. The inhibition in vivo at 20 mg/kg [5] was 62%, the inhibition in vivo at 20 mg/kg [6] was 62% and the inhibition in vivo at 20 mg/kg [7] was 57%. The inhibition in vivo at 20 mg/kg [8] was 49%, the Activity [9] was “inactive” and the Activity [10] was “inactive”.

`CC(C)Cc1ccc(C(C)c2nn(CN(c3ccccc3)c3ccccc3)c(=S)n2/N=C/c2ccc(Br)cc2)cc1` (centres undefined) was tested, and the inhibition in vivo at 20 mg/kg [1] was 38%, the Activity [3] was “inactive” and the inhibition in vivo at 20 mg/kg [4] was 57%. For the same compound, the inhibition in vivo at 20 mg/kg [5] was 9%, the inhibition in vivo at 20 mg/kg [6] was 57% and the inhibition in vivo at 20 mg/kg [7] was 38%. The inhibition in vivo at 20 mg/kg [8] was 10%, the Activity [9] was “inactive” and the Activity [10] was “inactive”.

In the case of `CC(C)Cc1ccc(C(C)c2nnc(S)n2N)cc1` (centres undefined), the inhibition in vivo at 20 mg/kg [1] is reported as 46%, the Activity [3] is reported as “inactive” and the inhibition in vivo at 20 mg/kg [4] is reported as 56%. The inhibition in vivo at 20 mg/kg [5] was 30%, the inhibition in vivo at 20 mg/kg [6] was 50% and the inhibition in vivo at 20 mg/kg [7] was 45%. For the same compound, the inhibition in vivo at 20 mg/kg [8] was 32%, the Activity [9] was “inactive” and the Activity [10] was “inactive”.

`O=C(O)Cc1ccccc1Nc1c(Cl)cccc1Cl` [DICLOFENAC] was tested, and the inhibition in vivo at 20 mg/kg [1] was 70%, the Activity [2] was 79.24% and the inhibition in vivo at 20 mg/kg [4] was 65%. The inhibition in vivo at 20 mg/kg [5] was 83%, the inhibition in vivo at 20 mg/kg [6] was 69% and the inhibition in vivo at 20 mg/kg [7] was 87%. The inhibition in vivo at 20 mg/kg [8] was 59%.

Compound `CC(C)Cc1ccc(C(C)C(=O)O)cc1` (centres undefined) [IBUPROFEN] has an inhibition in vivo at 20 mg/kg [1] of 25%, an inhibition in vivo at 20 mg/kg [4] of 42% and an inhibition in vivo at 20 mg/kg [5] of 20%. The inhibition in vivo at 20 mg/kg [6] was 39%, the inhibition in vivo at 20 mg/kg [7] was 36% and the inhibition in vivo at 20 mg/kg [8] was 18%.

With `CC(C)Cc1ccc(C(C)c2nn(CN3CCN(C)CC3)c(=S)n2/N=C/c2ccc([N+](=O)[O-])cc2)cc1` (centres undefined) the inhibition in vivo at 20 mg/kg [1] was 82%, the Activity [2] was 70.75% and the Activity [3] was “inactive”. The inhibition in vivo at 20 mg/kg [4] was 74%, the inhibition in vivo at 20 mg/kg [5] was 38% and the inhibition in vivo at 20 mg/kg [6] was 75%. The inhibition in vivo at 20 mg/kg [7] was 68%, the inhibition in vivo at 20 mg/kg [8] was 70% and the Activity [9] was “inactive”. The Activity [10] was “inactive”.

In the case of `CC(C)Cc1ccc(C(C)c2nnc(S)n2/N=C/c2ccc(Br)cc2)cc1` (centres undefined), the inhibition in vivo at 20 mg/kg [1] is reported as 65%, the Activity [3] is reported as “inactive” and the inhibition in vivo at 20 mg/kg [4] is reported as 72%. It also gave an inhibition in vivo at 20 mg/kg [5] of 0%, an inhibition in vivo at 20 mg/kg [6] of 70% and an inhibition in vivo at 20 mg/kg [7] of 60%. The inhibition in vivo at 20 mg/kg [8] was 16%, the Activity [9] was “inactive” and the Activity [10] was “inactive”.

With `CC(C)Cc1ccc(C(C)c2nn(CN3CCOCC3)c(=S)n2/N=C/c2ccc(Cl)cc2)cc1` (centres undefined) the inhibition in vivo at 20 mg/kg [1] was 61%, the Activity [2] was 76.49% and the Activity [3] was “inactive”. The inhibition in vivo at 20 mg/kg [4] was 74%, the inhibition in vivo at 20 mg/kg [5] was 90% and the inhibition in vivo at 20 mg/kg [6] was 73%. For the same compound, the inhibition in vivo at 20 mg/kg [7] was 61%, the inhibition in vivo at 20 mg/kg [8] was 42% and the Activity [9] was “inactive”. For the same compound, the Activity [10] was “inactive”.
